The subject of one series is human hepatocytes. The following applies: cited from earlier work.
The format of series [1] is in vivo, human. The conditions noted are these: for AUC0-t of total radioactivity, GM (GM CV, %) / AUC0–24h of total radioactivity, GM (GM CV, %) / Cmax of total radioactivity, GM (GM CV, %) / Tmax of total radioactivity, median (min, max): single 75-mg oral dose. A digest of the protocol: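 After a single oral 75‑mg ¹⁴C dose in six healthy men, total radioactivity was measured by duplicate LSC. Plasma was spiked directly with cocktail; whole blood was solubilized and decolorized first. Plasma LLOQ was 9.91 ng eq/ml (30 dpm/ml), with sampling from 0.25 h postdose. Noncompartmental parameters used actual sampling times, with descriptive statistics.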

The nature of series [2]: Mass balance: excretion of total radioactivity in urine and feces. The class given is in vivo, human. The essentials: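 Six healthy men received one oral 75‑mg solution (30 ml, ~3.6 MBq/~100 μCi ¹⁴C label), followed by two 50‑ml bottle rinses. Urine got scintillation cocktail directly. Feces were homogenized with equal weight of water, dried, and combusted with CO2 trapped in absorber. LSC was done in duplicate. Excretion was expressed against the administered radioactive dose over nominal collection intervals, with descriptive statistics.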

Series [3] relates to patients with relapsing MS. The following applies: cited from earlier work.
The conditions of series [4]: cited from earlier work.
The subject of another series is BTK. The conditions noted are these: cited from earlier work.
A short description of series [5]: Plasma PK of evobrutinib by validated LC-MS/MS. The class given is in vivo, human. The essentials: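 Unlabeled drug was measured in K2EDTA plasma (100 µL) by validated LC‑MS/MS with an isotopically labeled internal standard. LLOQ was 0.600 ng/ml, linear to 600 ng/ml with 1/x2‑weighted regression. Participants were six healthy men given a single oral 75‑mg solution dose. Noncompartmental Cmax, Tmax, AUC, t1/2, Vz/F and CL/F used actual sampling times. Parent AUC was related to plasma total‑radioactivity AUC.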

The nature of the next series: Safety. The class given is in vivo, human. The following applies: single dose of ^14C-evobrutinib.
A short description of series [6]: Metabolite profiling and identification in plasma, urine and feces. In kind it is in vivo, human. The essentials:
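UPLC‑HR‑MS (QTof) with the eluent fractionated every 7 s, off‑line microplate scintillation counting, and reconstructed radiochromatograms. Urine and feces were pooled per participant covering ≥90% of excreted radioactivity, excluding low‑radioactivity intervals. Plasma (1–24 h) was exhaustively extracted with ethanol/acetonitrile, evaporated under nitrogen at 37°C, and redissolved in ACN/MeOH/water 1+1+8. Nonextractable radioactivity was the precipitate counted by LSC, as % of total. AUCs were noncompartmental.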

The subject of the next series is rat hepatocytes. The conditions noted are these: cited from earlier work.
Where [7] appears, read: single 75-mg oral dose of ^14C-evobrutinib, six healthy men, within 168 h.

“Also recorded” adds a separate entry of the source. Read-outs that look alike come from different tables or passages of the source.

The source of these data is article PMC8604242 (Clinical and Translational Science, 2021).

Regarding `Nc1ncnc(NCC2CCN(C(=O)C(O)CO)CC2)c1-c1ccc(Oc2ccccc2)cc1` (centres unmarked) [evobrutinib‐diol], the “Rank among metabolites in human hepatocytes” value in the series on human hepatocytes was “main metabolite”.

One may read the Cmax as the maximum level reached in the sampled fluid or tissue. The term Vd/F denotes the volume of distribution divided by bioavailability. For `C=CC(=O)N1CCC(CNc2ncnc(N)c2-c2ccc(Oc3ccccc3)cc2)CC1` [evobrutinib], the “Mean blood to plasma ratio of total radioactivity” value in series [1] (at 72 and 96 h postdose) came out at 1.6. In [1] (at 0.25 h postdose), the “Mean blood to plasma ratio of total radioactivity” value was 0.6. Besides, in series [1] (plasma, postdose), the “Time of individual maximum total radioactivity concentration in plasma, range” value was in the range of 0.25 to 1 h. Besides, in series [1] (plasma), the “AUC0-t of total radioactivity, GM (GM CV, %)” value is reported as 3915 (32.7) ng (eq) h/ml; the “AUC0–24h of total radioactivity, GM (GM CV, %)” value was 2805 (14.8) ng (eq) h/ml; the “Cmax of total radioactivity, GM (GM CV, %)” value is recorded as 1047 (22.8) ng eq/ml; the “Tmax of total radioactivity, median (min, max)” value (“Tmax of total radioactivity” below) was 0.5 h. Also, the “Tmax of total radioactivity” value in series [1] (plasma, listed as 14C‐radiolabeled evobrutinib) was 0.50 (0.25, 1.00) h. In addition, in series [1] (whole blood), the “AUC0-t of total radioactivity, GM (GM CV, %)” value is listed as 4944 (13.6) ng (eq) h/ml; the “AUC0–24h of total radioactivity, GM (GM CV, %)” value is listed as 2001 (9.9) ng (eq) h/ml; the “Cmax of total radioactivity, GM (GM CV, %)” value is listed as 623 (25.5) ng eq/ml; the “Tmax of total radioactivity” value is listed as 0.5 h. Besides, the “Tmax of total radioactivity” value in series [1] (whole blood, listed as 14C‐radiolabeled evobrutinib) is 0.50 (0.25, 1.00) h. For the same compound, in series [2] (single 75-mg oral dose), the “Unchanged evobrutinib in excreta (urine or feces)” value was “No unchanged evobrutinib was detected; also recorded: No unchanged evobrutinib was recovered”. In series [2] (setting [7]), the “Total radioactivity excreted in feces, arithmetic mean percentage of dose” value worked out at 71.0% and the “Total radioactivity excreted in urine, arithmetic mean percentage of dose” value is listed as 20.6%. The “Radioactive dose excreted in feces within 96 h, range” value in series [2] (single 75-mg oral dose, 0-96 h) is on record as 66.4–73.5%. For the same compound, the “Total radioactivity excreted within 72 h after administration (mean)” value in series [2] (single 75-mg oral dose, urine plus feces, first 72 h) is 85.3%. Moreover, in series [2] (single 75-mg oral dose, urine plus feces, within 96 h), the “Mean total radioactivity recovery within 96 h” value was found to be 89.7%. In addition, in series [2] (single 75-mg oral dose, urine plus feces, within 168 h), the “Mean total radioactivity recovery” value worked out at 91.6%. Also, the “Total number of gadolinium-enhancing lesions on T1-weighted MRI versus placebo” value in series [3] (75 mg q.d. and b.i.d., over 24 weeks) is “significantly reduced”. In addition, in [3], the “Severity of the majority of TEAEs” value is “mild or moderate”. In addition, the Half-life in series [4] (25–200 mg doses) was 1.8 to 2.6 h. The “Participants with treatment-emergent adverse events” value in series [4] (after multiple-dosing, 13 participants) is recorded as 48.1%. In addition, in series [4] (after single-dosing, nine participants), the “Participants with treatment-emergent adverse events” value is given as 25%. The “Severity of most TEAEs” value in [4] was “mild”. In series [4] (healthy participants), the Half-life was ~ 2 h and the “Time to reach maximum plasma concentration (Tmax)” value was ~ 0.5 h. Also, the “Dose-proportionality, accumulation and time-dependency of PK” value in series [4] (single 25-500 mg, 25-200 mg q.d. for 14 days) is “dose‐proportional, with no accumulation or time‐dependency with repeat dosing”. In the series on BTK (25 mg, multiple daily dosing, healthy participants), the “BTK occupancy after multiple daily dosing” value is “Full BTK occupancy”. For the same compound, the “BTK occupancy at 96 h” value with BTK (doses of greater than or equal to 100 mg) was “greater than 50%”. Further, the “Maximum BTK occupancy” value with BTK (reached within ~ 4 h after single doses of greater than or equal to 200 mg) was over 90%. In series [5] (human, plasma, po, 75 mg), this compound had a Cmax of 321 ng/mL, a Half-life of 79.8 min and a Vd/F of 381 L. Besides, the “Time of individual maximum evobrutinib plasma concentration, range” value in series [5] (plasma, postdose) is 0.25 to 0.50 h. Also, in series [5] (plasma, single 75-mg oral dose), the “AUC0-t of evobrutinib, GM (GM CV, %)” value is recorded as 375 (19.4) ng (eq) h/ml; the “AUC0–24h of evobrutinib, GM (GM CV, %)” value is reported as 378 (19.4) ng (eq) h/ml; the “CL/F, GM (GM CV, %)” value is 199 (19.4) L/h; the “Tmax of evobrutinib, median (min, max)” value amounted to 0.5 h. Also, the “Tmax of evobrutinib, median (min, max)” value in [5] (plasma, single 75-mg oral dose, listed as Evobrutinib) was 0.50 (0.25, 0.55) h. In addition, in [5] (single dose), the “Parent drug share of total radioactivity plasma exposure (AUC)” value is 10–13%. Also, in the series on human hepatocytes (rat and human hepatocytes), the “Number of different metabolites formed” value was 23. In the series “Safety”, the “Nausea, headache, epistaxis, and nasopharyngitis, number of participants each” value stood at 1 participant each; the “Oropharyngeal pain, number of participants” value came out at 2 participants; the “Serious AEs, deaths, or withdrawals” value is “no serious AEs, deaths, or withdrawals”; the “Severity and relatedness of AEs” value is “mild and not considered study treatment related”. In addition, the “Participants who experienced an adverse event” value in “Safety” (four of six participants) was determined as 67%. The “Number of metabolites detected and elucidated in feces” value in series [6] (feces) stood at 30. In series [6] (in vivo), the “Number of phase I metabolites fully or partially elucidated” value worked out at 40; the “Number of phase II metabolites fully or partially elucidated” value is 18; the “Total number of metabolites identified in urine, feces, and plasma” value was found to be 58. Further, the “Number of metabolites detected and elucidated in plasma” value in [6] (plasma) stood at 24. Further, the “Geometric mean AUC0–24 of nonextractable radioactivity” value in [6] (plasma, after exhaustive extraction) was determined as 1085 h٠ng eq/ml. Also, the “Unchanged evobrutinib in feces” value in [6] (pooled feces) is “not detected”. For the same compound, the “Unchanged evobrutinib in urine metabolite profiles” value in series [6] (pooled urine) is recorded as “not detected”. Also, the “Number of metabolites detected and elucidated in urine” value in [6] (urine) was determined as 41.

Consider hydroxyl‐evobrutinib, for which the “Rank among metabolites in rat hepatocytes” value in the series on rat hepatocytes is reported as “most abundant metabolite”.
